Active and inactive are the calls of the source. No cut-off for these calls is given here.
Tests used:
[1] = biological target: T1, 5-hydroxytryptamine receptor 3A (Cavia porcellus) (UniProt O70212); experiment: Agonist activity at 5HT3 receptor in guinea pig thoracic aorta assessed as positive contractility potency at 100 uM; assay type: functional, tissue-based
T1 sequence (whole entry): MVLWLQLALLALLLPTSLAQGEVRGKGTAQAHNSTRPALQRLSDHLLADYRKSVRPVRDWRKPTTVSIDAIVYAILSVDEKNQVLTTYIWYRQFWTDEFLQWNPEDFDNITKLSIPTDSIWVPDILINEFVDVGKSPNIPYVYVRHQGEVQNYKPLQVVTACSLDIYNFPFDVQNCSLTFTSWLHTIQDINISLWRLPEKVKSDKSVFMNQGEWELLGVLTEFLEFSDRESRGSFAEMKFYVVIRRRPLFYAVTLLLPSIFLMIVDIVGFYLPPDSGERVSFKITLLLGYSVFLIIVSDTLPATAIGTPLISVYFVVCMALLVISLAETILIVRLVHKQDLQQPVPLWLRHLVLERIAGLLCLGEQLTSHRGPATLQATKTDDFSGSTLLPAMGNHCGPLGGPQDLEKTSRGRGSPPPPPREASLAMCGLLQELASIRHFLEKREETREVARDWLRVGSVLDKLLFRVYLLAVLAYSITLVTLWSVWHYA
Procedure, shortened: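 Guinea pig aortic helicoidal strips in PSS at 35 °C, aerated, under 1 g resting force, washed every 20 min for 1 h. Compounds added cumulatively 0.1-100 µM (DMSO vehicle); isometric contraction recorded.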

Rattus norvegicus [2] = experiment: Agonist activity at 5HT3 receptor in urethane-anesthetized Sprague-Dawley rat assessed as induction of bradycardia at 50 ug/kg, iv measured after 5 to 30 mins post-treatment by von Bezold-Jarisch reflex test relative to 40 ug/kg, iv 1-phenylbiguanide; assay type: functional
[3] = biological target: T1, 5-hydroxytryptamine receptor 3A (Cavia porcellus); experiment: Agonist activity at 5HT3 receptor in spontaneously beating guinea pig right atrium assessed as positive chronotropic potency at 100 uM; assay type: functional, tissue-based; conditions: Cardiac atrium
Procedure, shortened: (§1)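 Guinea pig left and right atria were hung in a 15 mL bath of PSS (pH 7.4, 95% O2-5% CO2, 35 °C) with ketanserin 1 µM. The right atrium beat spontaneously; the left was paced at 1 Hz. Cumulative doses (0.1-100 µM; DMSO ≤0.3%) were added after 45-60 min stabilization. Rate or isometric force was recorded. EC50 came from Probit analysis, n≥4. Intrinsic activity was taken relative to 5-HT.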

[4] = biological target: T2, Alpha-2A adrenergic receptor (Rattus norvegicus, UniProt P22909); experiment: Displacement of [3H]RX821002 from adrenergic alpha2 receptor in rat cortex
T2 sequence (P22909 whole entry): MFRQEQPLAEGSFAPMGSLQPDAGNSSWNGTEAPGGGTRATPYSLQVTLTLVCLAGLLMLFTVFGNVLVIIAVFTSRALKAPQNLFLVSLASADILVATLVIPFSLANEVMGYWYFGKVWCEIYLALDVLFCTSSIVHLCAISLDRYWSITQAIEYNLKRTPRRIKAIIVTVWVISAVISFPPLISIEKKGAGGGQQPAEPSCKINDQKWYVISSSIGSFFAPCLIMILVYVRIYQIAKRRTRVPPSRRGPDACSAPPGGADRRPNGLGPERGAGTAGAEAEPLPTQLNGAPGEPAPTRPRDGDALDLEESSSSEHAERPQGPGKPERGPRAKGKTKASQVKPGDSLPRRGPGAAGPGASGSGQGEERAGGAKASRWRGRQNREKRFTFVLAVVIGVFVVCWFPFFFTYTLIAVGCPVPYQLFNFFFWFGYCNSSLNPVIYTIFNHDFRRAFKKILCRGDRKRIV

[5] = biological target: T3, 5-hydroxytryptamine receptor 1A (Rattus norvegicus, UniProt P19327); experiment: Displacement of [3H]8-OHDPAT from 5HT1A receptor in rat hippocampus; assay type: tissue-based
T3 sequence (P19327 whole entry): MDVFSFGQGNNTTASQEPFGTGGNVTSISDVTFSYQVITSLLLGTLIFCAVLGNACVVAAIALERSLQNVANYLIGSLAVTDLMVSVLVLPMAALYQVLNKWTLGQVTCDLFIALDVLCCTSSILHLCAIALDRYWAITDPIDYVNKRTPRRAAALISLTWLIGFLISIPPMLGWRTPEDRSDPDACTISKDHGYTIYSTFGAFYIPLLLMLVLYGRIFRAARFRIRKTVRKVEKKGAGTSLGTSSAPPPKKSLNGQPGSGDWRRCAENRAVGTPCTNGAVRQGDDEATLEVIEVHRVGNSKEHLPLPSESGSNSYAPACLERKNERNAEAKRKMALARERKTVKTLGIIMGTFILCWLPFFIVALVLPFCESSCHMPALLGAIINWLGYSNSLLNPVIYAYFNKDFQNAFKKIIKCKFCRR

D(2) dopamine receptor = D(2) dopamine receptor (Rattus norvegicus, UniProt P61169); experiment: Displacement of [3H]spiperone from dopamine D2 receptor in rat striatum
D(2) dopamine receptor, sequence (P61169 whole entry): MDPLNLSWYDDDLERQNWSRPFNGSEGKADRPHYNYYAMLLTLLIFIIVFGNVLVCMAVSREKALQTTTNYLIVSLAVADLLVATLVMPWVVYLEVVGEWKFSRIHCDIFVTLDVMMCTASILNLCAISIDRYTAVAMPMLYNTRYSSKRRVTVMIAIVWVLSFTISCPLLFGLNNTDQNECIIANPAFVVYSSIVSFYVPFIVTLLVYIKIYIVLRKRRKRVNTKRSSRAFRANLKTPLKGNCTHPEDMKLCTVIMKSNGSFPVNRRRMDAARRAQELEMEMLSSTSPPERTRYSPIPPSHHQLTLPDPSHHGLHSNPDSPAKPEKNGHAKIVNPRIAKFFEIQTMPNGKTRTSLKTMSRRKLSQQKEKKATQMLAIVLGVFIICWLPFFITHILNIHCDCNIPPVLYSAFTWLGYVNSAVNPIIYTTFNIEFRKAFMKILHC

Rattus norvegicus [6] = experiment: Partial agonist activity at 5HT3 receptor in iv dosed urethane-anesthetized Sprague-Dawley rat assessed as induction of bradycardia measured after 5 to 30 mins post-treatment by von Bezold-Jarisch reflex test; assay type: functional; conditions: read-out: ID50 (the source's name)
[7] = biological target: 5-hydroxytryptamine receptor 4 (Cavia porcellus, UniProt O70528); experiment: Displacement of [3H]GR-113808 from 5HT4 receptor in guinea pig striatum
5-hydroxytryptamine receptor 4, sequence (O70528 whole entry): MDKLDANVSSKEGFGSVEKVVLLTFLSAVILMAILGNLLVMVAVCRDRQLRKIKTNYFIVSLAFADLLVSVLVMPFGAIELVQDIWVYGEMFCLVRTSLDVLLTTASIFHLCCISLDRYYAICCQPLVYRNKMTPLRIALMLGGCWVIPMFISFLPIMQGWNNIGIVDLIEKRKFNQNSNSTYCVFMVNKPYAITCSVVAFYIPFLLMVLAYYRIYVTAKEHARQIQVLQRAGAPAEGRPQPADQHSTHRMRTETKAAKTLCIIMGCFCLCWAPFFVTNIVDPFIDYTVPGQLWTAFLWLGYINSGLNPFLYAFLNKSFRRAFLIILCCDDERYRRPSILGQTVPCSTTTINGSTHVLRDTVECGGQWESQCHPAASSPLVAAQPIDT

[8] = biological target: T4, 5-hydroxytryptamine receptor 3A (Cavia porcellus, UniProt O70212); experiment: Antagonist activity at 5HT3 receptor in spontaneously beating guinea pig right atrium assessed as inhibition of serotonin-induced maximum response by noncompetitive binding assay; assay type: tissue-based, Cardiac atrium
T4 sequence (O70212 whole entry): T1 sequence (whole entry)
Procedure, shortened: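 Spontaneously beating guinea pig right atrium; 5-HT concentration-response curves (0.001-1.0 µM) before and after 30 min antagonist exposure at three concentrations. IC50 is inhibition of 50% of maximal 5-HT response, Probit analysis, n = 4-6.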

[9] = Plasma concentration in CD1 albino mouse at 20 mg/kg, ip after 15 mins; assay type: ADME, organism-based; design: dose 20 mg/kg, route intraperitoneal
Procedure, shortened: (§2)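 Male CD1 mice (25-30 g) given ip 5 or 20 mg/kg, killed at set times; trunk blood plasma and brain collected. Solid-phase C18 extraction with internal standard, HPLC-UV at 240 nm. Quantification limits about 0.25 nmol/mL plasma, 0.5 nmol/g brain. Three mice per point. Half-life 0.693/β; clearance dose·F/AUC.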

[10] = Plasma concentration in CD1 albino mouse at 5 mg/kg, ip after 15 mins; assay type: ADME, organism-based; design: dose 5 mg/kg, route intraperitoneal; procedure, shortened: as §2
[11] = Elimination half life in CD1 albino mouse plasma at 20 mg/kg, ip; assay type: ADME, organism-based; design: dose 20 mg/kg, route intraperitoneal; conditions: read-out: beta t1/2; procedure, shortened: as §2
Rattus norvegicus [12] = experiment: Activity at 5HT3 receptor in urethane-anesthetized Sprague-Dawley rat assessed as effect on heart rate at 100 ug/kg, iv measured after 5 to 30 mins post-treatment by von Bezold-Jarisch reflex test relative to 40 ug/kg, iv 1-phenylbiguanide; assay type: functional, organism-based
[13] = biological target: T1, 5-hydroxytryptamine receptor 3A (Cavia porcellus); experiment: Intrinsic activity at 5HT3 receptor in spontaneously beating guinea pig right atrium assessed as positive chronotropic potency relative to serotonin; conditions: Cardiac atrium; procedure, shortened: as §1
[14] = Clearance in CD1 albino mouse plasma at 20 mg/kg, ip; assay type: ADME, organism-based; design: dose 20 mg/kg, route intraperitoneal; procedure, shortened: as §2
[15] = Apparent volume of distribution with respect to the bioavailability in CD1 albino mouse plasma at 20 mg/kg, ip; assay type: ADME, organism-based; conditions: read-out: Vc/F; procedure, shortened: as §2

| SMILES | pD2 [1] | Activity (Rattus norvegicus [2]) [%] | pD2 [3] | Ki [4] [µM] | Ki [5] [µM] | Ki (D(2) dopamine receptor) [µM] | ED50 (Rattus norvegicus [6]) [mg/kg] | Ki [7] [µM] | IC50 [8] [µM] | concentration at 0.25 h [9] [µM] | concentration at 0.25 h [10] [µM] | half-life [11] [min] | Activity (Rattus norvegicus [12]) | Intrinsic activity [13] | CL/F [14] [mL/min/kg] | Vd/F [15] [L/kg] |
| --- | --- | --- | --- | --- | --- | --- | --- | --- | --- | --- | --- | --- | --- | --- | --- | --- |
| N/C(CN1CCN(c2nc3cc(F)ccc3n3cccc23)CC1)=N\O | inactive | 60 | inactive | > 10 | > 10 | > 10 | 0.03 | > 10 | 5.75 | – | – | – | – | – | – | – |
| N[C@@H](CN1CCN(c2nc3cc(F)ccc3n3cccc23)CC1)C(=O)O | inactive | – | – | > 10 | 0.446 | > 10 | – | > 10 | – | 12 | 2 | 53 | inactive | 0.81 | 90 | 6 |
